1 molecule from ChEMBL document CHEMBL4609986 (Bioorg Med Chem, 2020) can be followed below.

The nature of data set [1]: Selectivity index, ratio of CC50 for mouse R7T1 cells assessed as reduction in cell viability measured after 48 hrs by Hoechst 33342 staining based analysis to MEC for inhibition of DYRK1A in human pancreatic islets assessed as induction of pancreatic beta-cells replication measured after 48 hrs by Hoechst 33342 staining based analysis.
The target in another data set is AURKB (Aurora kinase B) (Homo sapiens, UniProt Q96GD4). The data set is described as follows: Inhibition of AURKB in human HEK293T cells assessed as reduction in cell viability at 270 nM measured after 48 hrs in presence of 3 uM MK-5108 relative to control. Format: cell-based, HEK-293T. In outline:
(§1)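 HEK293T cells treated 48 h with the compound alone or combined with a second kinase inhibitor at the stated level, then fixed, stained and counted. Cell number expressed as a percentage of untreated wells; n = 4-16.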

The target of data set [2] is Tyrosine-protein kinase ABL1 (Homo sapiens, UniProt P00519). The data set is described as follows: Inhibition of ABL1 in human HEK293T cells assessed as cell death at 30 to 270 nM measured after 48 hrs in presence of 1 uM dasatinib. Type of data set: cell-based. The conditions noted are these: hek-293t, 0.27 µM. In outline: as §1
In data set [3] the target is T1, Aurora kinase A (Homo sapiens) (UniProt O14965).
T1 sequence (whole entry): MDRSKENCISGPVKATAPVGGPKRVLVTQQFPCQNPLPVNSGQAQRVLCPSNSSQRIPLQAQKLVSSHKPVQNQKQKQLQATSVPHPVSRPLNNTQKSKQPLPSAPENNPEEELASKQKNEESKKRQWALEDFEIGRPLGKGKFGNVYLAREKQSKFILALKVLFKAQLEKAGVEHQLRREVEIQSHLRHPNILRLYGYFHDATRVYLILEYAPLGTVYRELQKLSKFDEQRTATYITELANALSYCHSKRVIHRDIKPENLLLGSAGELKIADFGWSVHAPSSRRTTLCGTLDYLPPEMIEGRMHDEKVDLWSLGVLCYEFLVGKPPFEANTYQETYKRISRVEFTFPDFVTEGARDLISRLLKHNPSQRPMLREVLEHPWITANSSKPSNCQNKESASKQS
The experiment in a line: Inhibition of wild-type human partial length AURKA (E122 to K401 residues) expressed in mammalian expression system assessed as residual activity at 500 nM by Kinomescan method relative to control. In outline:
(§2)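 Kinase panel of 468 kinases, scored as residual activity at 100 nM or 500 nM test compound.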

Data set [4] concerns the target Dual specificity mitogen-activated protein kinase kinase 1 (Homo sapiens) (UniProt Q02750). The experiment in a line: Inhibition of wild-type human full length MEK1 (M1 to V393 residues) expressed in mammalian expression system assessed as residual activity at 500 nM by Kinomescan method relative to control. In outline: as §2

Chain of Tyrosine-protein kinase ABL1 (P00519 whole entry): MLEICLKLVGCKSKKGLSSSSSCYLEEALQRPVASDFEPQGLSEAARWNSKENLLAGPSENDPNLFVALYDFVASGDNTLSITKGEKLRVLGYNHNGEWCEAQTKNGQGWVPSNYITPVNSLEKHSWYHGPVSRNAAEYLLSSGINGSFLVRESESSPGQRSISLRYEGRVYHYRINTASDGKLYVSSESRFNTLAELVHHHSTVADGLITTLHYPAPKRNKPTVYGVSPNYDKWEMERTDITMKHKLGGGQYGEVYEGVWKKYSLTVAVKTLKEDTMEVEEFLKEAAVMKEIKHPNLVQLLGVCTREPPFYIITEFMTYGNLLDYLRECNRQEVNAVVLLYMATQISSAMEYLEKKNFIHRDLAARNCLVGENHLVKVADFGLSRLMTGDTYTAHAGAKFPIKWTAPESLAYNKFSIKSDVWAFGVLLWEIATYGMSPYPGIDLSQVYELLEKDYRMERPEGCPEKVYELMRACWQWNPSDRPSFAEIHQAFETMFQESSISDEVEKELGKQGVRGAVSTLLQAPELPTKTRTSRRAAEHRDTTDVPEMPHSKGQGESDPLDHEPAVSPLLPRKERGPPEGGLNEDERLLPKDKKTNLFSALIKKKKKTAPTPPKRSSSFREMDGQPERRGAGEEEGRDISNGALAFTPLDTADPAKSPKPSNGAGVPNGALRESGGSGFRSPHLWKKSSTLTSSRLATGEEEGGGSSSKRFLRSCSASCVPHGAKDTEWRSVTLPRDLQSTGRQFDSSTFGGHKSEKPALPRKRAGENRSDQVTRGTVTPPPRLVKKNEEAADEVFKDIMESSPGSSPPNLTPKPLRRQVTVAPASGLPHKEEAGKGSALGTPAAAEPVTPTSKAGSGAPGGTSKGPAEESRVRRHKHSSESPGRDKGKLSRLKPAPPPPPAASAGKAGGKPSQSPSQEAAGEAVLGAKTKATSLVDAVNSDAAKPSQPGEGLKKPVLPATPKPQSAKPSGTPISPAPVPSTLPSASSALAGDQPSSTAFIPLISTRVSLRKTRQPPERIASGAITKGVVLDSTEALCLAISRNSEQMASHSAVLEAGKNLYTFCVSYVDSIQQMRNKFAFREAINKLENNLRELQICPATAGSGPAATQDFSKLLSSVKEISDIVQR
Chain of AURKB (Aurora kinase B) (Q96GD4 whole entry): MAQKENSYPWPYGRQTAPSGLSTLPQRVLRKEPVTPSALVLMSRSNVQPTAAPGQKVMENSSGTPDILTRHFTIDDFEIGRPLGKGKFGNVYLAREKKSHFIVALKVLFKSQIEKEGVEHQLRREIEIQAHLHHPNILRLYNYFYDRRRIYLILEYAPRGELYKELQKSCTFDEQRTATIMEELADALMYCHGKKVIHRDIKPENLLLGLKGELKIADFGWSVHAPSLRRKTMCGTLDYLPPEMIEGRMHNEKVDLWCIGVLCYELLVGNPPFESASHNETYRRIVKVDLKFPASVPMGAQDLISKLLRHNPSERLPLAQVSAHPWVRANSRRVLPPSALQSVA
Chain of Dual specificity mitogen-activated protein kinase kinase 1 (Homo sapiens) (Q02750 whole entry, the tested form may be a part): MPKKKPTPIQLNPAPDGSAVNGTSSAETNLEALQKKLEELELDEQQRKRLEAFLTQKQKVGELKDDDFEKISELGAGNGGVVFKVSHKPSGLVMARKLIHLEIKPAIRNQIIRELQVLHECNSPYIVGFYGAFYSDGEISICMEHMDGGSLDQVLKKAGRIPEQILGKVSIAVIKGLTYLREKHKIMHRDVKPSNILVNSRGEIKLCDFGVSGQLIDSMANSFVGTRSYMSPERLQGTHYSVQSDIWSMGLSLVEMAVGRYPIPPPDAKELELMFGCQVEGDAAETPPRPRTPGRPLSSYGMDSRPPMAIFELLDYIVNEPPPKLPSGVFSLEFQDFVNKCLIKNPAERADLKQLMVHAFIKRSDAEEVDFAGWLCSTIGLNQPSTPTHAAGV

Regarding `CCOC(=O)c1cnc2ccc(-c3ccncc3)nc2c1N[C@H]1CC[C@H](CN(C)C)CC1`, the “Selectivity Index” value in data set [1] worked out at 143. For the same molecule, the inhibition at 48 h, 0.27 µM at AURKB (Aurora kinase B) amounted to 34%. The “inhibition (INH)” value in data set [2] is “Not Active”. Further, the Activity was found to be 97% in data set [3] and 69% in data set [4].
